# Data published in ChEMBL document CHEMBL1128448, “Synthesis and antifungal activity of new azole derivatives containing an N-acylmorpholine ring” (1995).
# Tests used:
# Candida tropicalis [1] = test: Evaluation of In vitro antifungal activity against Candida tropicalis 2.11 by broth macro dilution method; format: functional
# Outline: (§1)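 Yeast MIC and MFC by broth macrodilution per NCCLS M27-P in RPMI-1640 buffered with 0.165 M MOPS. Fluconazole in sterile water, other drugs in DMSO. C. parapsilosis ATCC 22019 is the reference strain in each run. MIC is the lowest concentration with turbidity ≤ the 80% inhibition standard. For MFC, 0.04 mL from clear tubes is plated on Sabouraud agar; MFC is the lowest concentration giving ≤1 colony.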
# Candida albicans [2] = test: Evaluation of In vitro antifungal activity against Candida albicans 60 by broth macro dilution method
# Cryptococcus neoformans [3] = test: Evaluation of In vitro antifungal activity against Cryptococcus neoformans 74 by broth macro dilution method; format: functional; outline: as §1
# Cryptococcus neoformans [4] = test: Evaluation of In vitro antifungal activity against Cryptococcus neoformans 87 by broth macro dilution method; format: functional; outline: as §1
# Rattus norvegicus [5] = test: In vivo evaluation of antifungal activity against vaginal candidosis in rat at dose 0.25 mg/kg on 10th day; format: functional
# Outline: (§2)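 Groups of 10 female Wistar rats given estradiol 25 mg/kg sc on day -5, infected intravaginally with C. albicans by sterile swab on day 0; infection confirmed on day 3 by swab culture (TSB, then Sabouraud agar). Oral dosing once daily on days 3, 4, 5; vehicle controls. Vaginal swabs cultured on days 10 and 15; read-out % cured (culture-negative).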
# Candida albicans [6] = test: Evaluation of In vitro antifungal activity against Candida albicans 76 by broth macro dilution method; format: functional; outline: as §1
# Pichia kudriavzevii [7] = test: Evaluation of In vitro antifungal activity against Candida krusei 70 by broth macro dilution method; format: functional; outline: as §1
# Mus sp. [8] = test: In vivo evaluation of % survival rate after peroral administration on 9th day at dose 1 mg/kg; format: functional; settings: route oral, 1 mg/kg
# Kluyveromyces marxianus [9] = test: In vitro evaluation of minimum inhibitory concentration against Candida pseudotropicalis 13; format: functional
# Outline: (§3)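 Stocks are 800 μg/mL in 50% ethanol. Each plate gets 10 μL of inoculum at 10^5 cfu/mL. Incubation at 25 °C, 48 h for yeasts and 120 h for dermatophytes and molds. Organisms are ATCC strains or clinical isolates.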
# Candida albicans [10] = test: Evaluation of […] antifungal activity against Candida albicans 60 by broth macro dilution method; format: functional; outline: as §1
# Candida parapsilosis [11] = test: Evaluation of In vitro antifungal activity against Candida parapsilosis 2.07 by broth macro dilution method; format: functional; settings: Lodderomyces parapsilosis; outline: as §1
# [12] = tested on: Meyerozyma guilliermondii; test: Evaluation of In vitro antifungal activity against Candida guilliermondii 26 by broth macro dilution method; format: functional; outline: as §1
# Pichia kudriavzevii [13] = test: Evaluation of In vitro antifungal activity against Candida krusei C64 by broth macro dilution method; format: functional; outline: as §1
# Trichophyton benhamiae = test: In vitro evaluation of minimum inhibitory concentration against Trichophyton mentagrophytes 23; format: functional, Arthroderma benhamiae; outline: as §3
# Mus musculus [14] = test: In vivo evaluation of % survival rate after peroral administration on 7th day at dose 0.5 mg/kg(as a water solution in (hydroxypropyl -beta-cyclodextrin)); format: functional; settings: route oral
# Outline: (§4)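 Groups of 10 male mice were infected iv with 0.2 mL of C. albicans at (2-8) × 10^7 cfu/mL. Oral doses were given at 1, 4 and 24 h post-infection. Vehicle-only controls were included, with at least 90% control mortality by day 3. Percent survival was recorded on days 3, 5, 7 and 9.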
# Mus musculus [15] = test: In vivo evaluation of % survival rate after peroral administration on 9th day at dose 0.5 mg/kg(as a water solution in (hydroxypropyl -beta-cyclodextrin)); format: functional; settings: route oral; outline: as §4
# Aspergillus flavus = test: In vitro evaluation of minimum inhibitory concentration against Aspergillus flavus 19; format: functional; outline: as §3
# Candida albicans [16] = test: In vivo evaluation of minimum inhibitory concentration against Candida albicans 60; format: functional
# Outline: (§5)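 Broth macrodilution MIC following NCCLS M27-P, in RPMI-1640 buffered with 0.165 M MOPS. Fluconazole was dissolved in water and other drugs in DMSO. C. parapsilosis ATCC 22019 served as the reference strain in every run. MIC was the lowest concentration giving turbidity at or below the 80% inhibition standard.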
# Candida albicans [17] = test: Evaluation of In vitro antifungal activity against Candida albicans 2.01 by broth macro dilution method; format: functional; outline: as §1
# Mus musculus [18] = test: In vivo evaluation of % survival rate after peroral administration on 3rd day at dose 0.5 mg/kg(as a water solution in (hydroxypropyl -beta-cyclodextrin)); format: functional; settings: route oral; outline: as §4
# Candida tropicalis [19] = test: Evaluation of In vitro antifungal activity against Candida tropicalis 50 by broth macro dilution method; format: functional; outline: as §1
# Mus musculus [20] = test: In vivo evaluation of % survival rate after peroral administration on 5th day at dose 0.5 mg/kg(as a water solution in (hydroxypropyl -beta-cyclodextrin)); format: functional; settings: route oral; outline: as §4
# Kluyveromyces marxianus [21] = test: Evaluation of In vitro antifungal activity against Candida pseudotropicalis ATCC 28838 by broth macro dilution method; format: functional; outline: as §1
# Nakaseomyces glabratus [22] = test: Evaluation of In vitro antifungal activity against Torulopsis glabrata 78 by broth macro dilution method; format: functional; outline: as §1
# Candida albicans [23] = test: Evaluation of In vitro antifungal activity against Candida albicans 31 by broth macro dilution method; format: functional; outline: as §1
# Candida parapsilosis [24] = test: Evaluation of In vitro antifungal activity against Candida parapsilosis C292 by broth macro dilution method; format: functional; settings: Lodderomyces parapsilosis; outline: as §1
# Candida parapsilosis [25] = test: Evaluation of In vitro antifungal activity against Candida parapsilosis ATCC 141095 by broth macro dilution method; format: functional; settings: Lodderomyces parapsilosis; outline: as §1
# Pichia kudriavzevii [26] = test: In vitro evaluation of minimum inhibitory concentration against Candida krusei 70; format: functional; outline: as §3
# Candida tropicalis [27] = test: In vitro evaluation of minimum inhibitory concentration against Candida tropicalis 2.11; format: functional; outline: as §3
# Candida parapsilosis [28] = test: Evaluation of In vitro antifungal activity against Candida parapsilosis C74 by broth macro dilution method; format: functional; settings: Lodderomyces parapsilosis; outline: as §1
# Candida albicans [29] = test: In vitro evaluation of minimum inhibitory concentration against Candida albicans 76; format: functional; outline: as §3
# Rattus norvegicus [30] = test: In vivo evaluation of antifungal activity against vaginal candidosis in rat at dose 0.1 mg/kg on 15th day; format: functional
# Outline: (§6)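 Groups of 10 female Wistar rats given estradiol 25 mg/kg sc on day -5, then vaginally inoculated with C. albicans on day 0. Infection is confirmed by culture of day-3 swabs. Compound is dosed orally once daily on days 3–5; controls get vehicle. Cure is scored by culture of vaginal swabs taken on days 10 and 15.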
# Aspergillus niger = test: In vitro evaluation of minimum inhibitory concentration against Aspergillus niger 18; format: functional; outline: as §3
# Candida albicans [31] = test: Evaluation of In vitro antifungal activity against Candida albicans ATCC 10231 by broth macro dilution method; format: functional; outline: as §1
# Mus musculus [32] = test: In vivo evaluation of % survival rate after peroral administration on 7th day at dose 0.5 mg/kg; format: functional; settings: route oral, 0.5 mg/kg
# Mus sp. [33] = test: In vivo evaluation of % survival rate after peroral administration on 9th day at dose 0.5 mg/kg; format: functional; settings: route oral, 0.5 mg/kg
# Trichophyton rubrum = test: IIn vitro evaluation of minimum inhibitory concentration against Trichophyton rubrum 90; format: functional; outline: as §3
# Microsporum canis = test: In vitro evaluation of minimum inhibitory concentration against Microsporum canis 47; format: functional; outline: as §3
# Candida albicans [34] = test: Evaluation of In vitro antifungal activity against Candida albicans 406 by broth macro dilution method; format: functional; outline: as §1
# [35] = tested on: Meyerozyma guilliermondii; test: In vitro evaluation of minimum inhibitory concentration against Candida guilliermondii 26; format: functional; outline: as §3
# Rattus norvegicus [36] = test: In vivo evaluation of antifungal activity against vaginal candidosis in rat at dose 0.25 mg/kg on 15th day; format: functional; outline: as §2
# Candida parapsilosis [37] = test: Evaluation of In vitro antifungal activity against Candida parapsilosis ATCC 22019 by broth macro dilution method; format: functional; settings: Lodderomyces parapsilosis; outline: as §1
# Candida albicans [38] = test: Evaluation of In vitro antifungal activity against Candida albicans C56 by broth macro dilution method; format: functional; outline: as §1
# Candida albicans [39] = test: In vivo evaluation of minimum inhibitory concentration against Candida albicans 406; format: functional; outline: as §5
# Aspergillus fumigatus = test: In vitro evaluation of minimum inhibitory concentration against Aspergillus fumigatus 33; format: functional; outline: as §3
# Candida albicans [40] = test: Evaluation of In vitro antifungal activity against Candida albicans C52 by broth macro dilution method; format: functional; outline: as §1
# Candida parapsilosis [41] = test: In vitro evaluation of minimum inhibitory concentration against Candida parapsilosis 61; format: functional; outline: as §3
# Rhodotorula mucilaginosa = test: In vitro evaluation of minimum inhibitory concentration against Rhodotorula rubra 16; format: functional; outline: as §3
# Rattus norvegicus [42] = test: In vivo evaluation of antifungal activity against vaginal candidosis in rat at dose 0.1 mg/kg on 10th day; format: functional; outline: as §6
# Kluyveromyces marxianus [43] = test: Evaluation of In vitro antifungal activity against yeasts by broth macro dilution method; format: functional; outline: as §1
# Nakaseomyces glabratus [44] = test: In vitro evaluation of minimum inhibitory concentration against Torulopsis glabrata 78; format: functional; outline: as §3
compound,measurement,setting,value
C[C@H]1N(C(=O)c2ccc(C(F)(F)F)cc2)CCO[C@@]1(Cn1cncn1)c1ccc(F)cc1F (stereo in doubt; (-)-41),MFC,Candida tropicalis [1],> 64 mg/L
same,MIC,Candida tropicalis [1],4 mg/L
same,MFC,Candida albicans [2],> 64 mg/L
same,MFC,Cryptococcus neoformans [3],0.25 mg/L
same,MIC,Cryptococcus neoformans [3],0.125 mg/L
same,MFC,Cryptococcus neoformans [4],> 64 mg/L
same,MIC,Cryptococcus neoformans [4],2 mg/L
same,Cure rate,Rattus norvegicus [5],40%
same,MFC,Candida albicans [6],> 64 mg/L
same,MIC,Candida albicans [6],0.125 mg/L
same,MFC,Pichia kudriavzevii [7],> 64 mg/L
same,MIC,Pichia kudriavzevii [7],32 mg/L
same,Survival,Mus sp. [8],70%
same,MIC,Kluyveromyces marxianus [9],40 mg/L
same,MIC,Candida albicans [10],0.25 mg/L
same,MFC,Candida parapsilosis [11],> 64 mg/L
same,MIC,Candida parapsilosis [11],1 mg/L
same,MFC,[12],> 64 mg/L
same,MIC,[12],8 mg/L
same,MFC,Pichia kudriavzevii [13],> 64 mg/L
same,MIC,Pichia kudriavzevii [13],32 mg/L
same,MIC,Trichophyton benhamiae,40 mg/L
same,survival at 0.5 mg/kg,Mus musculus [14],60%
same,survival at 0.5 mg/kg,Mus musculus [15],30%
same,MIC,Aspergillus flavus,40 mg/L
same,MIC,Candida albicans [16],0.31 mg/L
same,MFC,Candida albicans [17],> 64 mg/L
same,MIC,Candida albicans [17],0.25 mg/L
same,survival at 0.5 mg/kg,Mus musculus [18],100%
same,MFC,Candida tropicalis [19],> 64 mg/L
same,MIC,Candida tropicalis [19],16 mg/L
same,survival at 0.5 mg/kg,Mus musculus [20],100%
same,MFC,Kluyveromyces marxianus [21],32 mg/L
same,MFC,Nakaseomyces glabratus [22],> 64 mg/L
same,MIC,Nakaseomyces glabratus [22],16 mg/L
same,MFC,Candida albicans [23],> 64 mg/L
same,MIC,Candida albicans [23],0.125 mg/L
same,MFC,Candida parapsilosis [24],> 64 mg/L
same,MIC,Candida parapsilosis [24],2 mg/L
same,MFC,Candida parapsilosis [25],> 64 mg/L
same,MIC,Candida parapsilosis [25],32 mg/L
same,MIC,Pichia kudriavzevii [26],40 mg/L
same,MIC,Candida tropicalis [27],40 mg/L
same,MFC,Candida parapsilosis [28],8 mg/L
same,MIC,Candida parapsilosis [28],0.5 mg/L
same,MIC,Candida albicans [29],1.25 mg/L
same,Cure rate,Rattus norvegicus [30],20%
same,MIC,Aspergillus niger,80 mg/L
same,MFC,Candida albicans [31],> 64 mg/L
same,MIC,Candida albicans [31],0.25 mg/L
same,Survival,Mus musculus [32],70%
same,Survival,Mus sp. [33],40%
same,MIC,Trichophyton rubrum,10 mg/L
same,MIC,Microsporum canis,20 mg/L
same,MFC,Candida albicans [34],> 64 mg/L
same,MIC,Candida albicans [34],0.25 mg/L
same,MIC,[35],20 mg/L
same,Cure rate,Rattus norvegicus [36],60%
same,MFC,Candida parapsilosis [37],4 mg/L
same,MIC,Candida parapsilosis [37],2 mg/L
same,MFC,Candida albicans [38],> 64 mg/L
same,MIC,Candida albicans [38],0.125 mg/L
same,MIC,Candida albicans [39],0.15 mg/L
same,MIC,Aspergillus fumigatus,40 mg/L
same,MFC,Candida albicans [40],> 64 mg/L
same,MIC,Candida albicans [40],0.125 mg/L
same,MIC,Candida parapsilosis [41],10 mg/L
same,MIC,Rhodotorula mucilaginosa,5 mg/L
same,Cure rate,Rattus norvegicus [42],10%
same,MIC,Kluyveromyces marxianus [43],0.125 mg/L
same,MIC,Nakaseomyces glabratus [44],10 mg/L
